Data as given in ChEMBL document CHEMBL4052637, “Discovery and Characterization of R/S-N-3-Cyanophenyl-N'-(6-tert-butoxycarbonylamino-3,4-dihydro-2,2-dimethyl-2H-1-benzopyran-4-yl)urea, a New Histone Deacetylase Class III Inhibitor Exerting Antiproliferative Activity against Cancer Cell Lines” (J Med Chem, 2017).
Active and inactive are the calls of the source. The calls are words filed in the database; no cut-off is given here.

What was measured:
PBMC = test: Cytotoxicity against human PBMC assessed as decrease in cell viability at 1 to 100 uM after 24 to 48 hrs; type: cell-based
NCI-H23 = test: Growth inhibition of human NCI-H23 cells after 48 hrs by SRB assay; type: functional; settings: NCI-H23, 48 h
EKVX = test: Growth inhibition of human EKVX cells after 48 hrs by SRB assay; type: functional
[1] = Potency index, ratio of sirtinol IC50 to test compound IC50 for human U373 cells; type: functional, U-373MG ATCC
UACC-257 = test: Growth inhibition of human UACC257 cells after 48 hrs by SRB assay; type: functional; settings: UACC-257, 48 h
OVCAR-5 = test: Growth inhibition of human OVCAR5 cells after 48 hrs by SRB assay; type: functional; settings: OVCAR-5, 48 h
Hs 683 [2] = test: Cell cycle arrest in human Hs683 cells assessed as accumulation at G2/M phase at 2 uM after 24 to 48 hrs by propidium iodide staining-based flow cytometry; type: functional; settings: 5.8 uM, in the assay text read “at 5.8 uM” for “at 2 uM”
Procedure, shortened: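 Cells were exposed to compound at the IC50 for each line from the 72 h MTT assay, or to a reference HDAC inhibitor at 2 μM. Cell cycle distribution was analyzed after 24 and 48 h. Results are mean ± SD of three independent experiments, with p values against control cells.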

A549 = test: Growth inhibition of human A549 cells after 48 hrs by SRB assay; type: functional; settings: A549, 48 h
[3] = biological target: T1, NAD-dependent protein deacetylase sirtuin-2 (Homo sapiens) (UniProt Q8IXJ6); test: Inhibition of SIRT2 in human Hs683 cells assessed as increase of alpha-tubulin acetylation at 10 uM after 8 hrs by Western blotting method relative to control; type: cell-based
T1 sequence (whole entry): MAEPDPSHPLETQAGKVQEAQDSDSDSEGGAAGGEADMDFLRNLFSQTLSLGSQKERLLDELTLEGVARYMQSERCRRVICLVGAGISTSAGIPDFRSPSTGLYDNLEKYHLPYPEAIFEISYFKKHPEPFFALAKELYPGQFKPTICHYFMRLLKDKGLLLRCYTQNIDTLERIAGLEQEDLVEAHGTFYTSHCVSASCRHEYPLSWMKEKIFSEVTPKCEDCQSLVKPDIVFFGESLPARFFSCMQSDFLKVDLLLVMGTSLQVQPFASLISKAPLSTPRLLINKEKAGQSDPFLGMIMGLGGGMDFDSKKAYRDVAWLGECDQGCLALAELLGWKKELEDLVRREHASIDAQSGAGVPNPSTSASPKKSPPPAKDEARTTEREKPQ

NCI-H460 = test: Growth inhibition of human NCI-H460 cells after 48 hrs by SRB assay; type: functional; settings: NCI-H460, 48 h
SNB-19 = test: Growth inhibition of human SNB19 cells after 48 hrs by SRB assay; type: functional; settings: SNB-19, 48 h
NCI-H226 = test: Growth inhibition of human NCI-H226 cells after 48 hrs by SRB assay; type: functional; settings: NCI-H226, 48 h
[4] = Antiproliferative activity against human U373 cells after 72 hrs by MTT assay; type: functional, cell-based, U-373MG ATCC; settings: U373 MG
Procedure, shortened: (§1)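 MTT assay: cells in RPMI 1640 with 10% heat-inactivated FCS at 37 °C and 5% CO2 were seeded 24 h before treatment. They were exposed 72 h to compound at 0.01–100 μM, with DMSO as solvent.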

[5] = biological target: T1, NAD-dependent protein deacetylase sirtuin-2 (Homo sapiens); test: Inhibition of SIRT2 in human Hs683 cells assessed as increase of alpha-tubulin acetylation at 2.5 uM after 8 hrs by Western blotting method relative to control; type: cell-based
[6] = biological target: T1, NAD-dependent protein deacetylase sirtuin-2 (Homo sapiens); test: Inhibition of SIRT2 in human U373 cells assessed as increase of alpha-tubulin acetylation after 8 hrs by Western blotting method; type: cell-based
[7] = biological target: T2, NAD-dependent protein deacetylase sirtuin-1 (Homo sapiens) (UniProt Q96EB6); test: Inhibition of SIRT1 in human Hs683 cells assessed as increase of histone H4 acetylation after 8 hrs by Western blotting method; type: cell-based
T2 sequence (whole entry): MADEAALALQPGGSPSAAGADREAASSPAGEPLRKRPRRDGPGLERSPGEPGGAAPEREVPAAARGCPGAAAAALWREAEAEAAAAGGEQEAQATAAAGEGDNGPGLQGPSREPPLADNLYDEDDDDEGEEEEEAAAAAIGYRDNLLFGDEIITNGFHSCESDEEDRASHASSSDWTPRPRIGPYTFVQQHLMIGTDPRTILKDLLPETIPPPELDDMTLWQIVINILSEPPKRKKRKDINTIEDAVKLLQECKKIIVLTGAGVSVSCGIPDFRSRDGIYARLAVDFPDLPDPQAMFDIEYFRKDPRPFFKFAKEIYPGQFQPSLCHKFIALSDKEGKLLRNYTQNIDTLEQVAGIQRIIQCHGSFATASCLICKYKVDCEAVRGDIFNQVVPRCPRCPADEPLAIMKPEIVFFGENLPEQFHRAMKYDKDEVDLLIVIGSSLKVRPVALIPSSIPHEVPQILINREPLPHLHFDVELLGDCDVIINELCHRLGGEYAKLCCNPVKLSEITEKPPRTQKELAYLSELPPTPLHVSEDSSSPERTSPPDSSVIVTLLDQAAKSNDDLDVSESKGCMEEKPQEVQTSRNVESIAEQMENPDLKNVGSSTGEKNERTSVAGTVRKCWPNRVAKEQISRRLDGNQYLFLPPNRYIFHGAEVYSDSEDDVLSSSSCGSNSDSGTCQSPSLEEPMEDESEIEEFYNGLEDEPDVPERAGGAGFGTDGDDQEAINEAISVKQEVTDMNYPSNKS

[8] = biological target: T2, NAD-dependent protein deacetylase sirtuin-1 (Homo sapiens); test: Inhibition of SIRT1 in human Hs683 cells assessed as increase of histone H4 acetylation at 2.5 uM after 8 hrs by Western blotting method relative to control; type: cell-based
MDA-MB-468 = test: Growth inhibition of human MDA-MB-468 cells after 48 hrs by SRB assay; type: functional; settings: MDA-MB-468, 48 h
Hs 683 [9] = test: Induction of senescence in human Hs683 cells at 5 uM after 6 days by beta-galactosidase assay (reference value: 0.2%); type: functional
Procedure, shortened: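 Cells were kept 6 days in medium containing 5 μM compound or DMSO vehicle, then stained for senescence-associated β-galactosidase activity. Blue-stained cells were counted and expressed as a percentage of total cells counted. Two independent experiments.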

SW1573/2R120 = test: Antiproliferative activity against human SW1573/2R120 cells overexpressing ABCC1/LRP after 72 hrs by MTT assay; type: functional, cell-based; procedure, shortened: as §1
[10] = biological target: T1, NAD-dependent protein deacetylase sirtuin-2 (Homo sapiens); test: Inhibition of SIRT2 in human Hs683 cells assessed as increase of alpha-tubulin acetylation at 1 uM after 8 hrs by Western blotting method relative to control; type: cell-based
SF-295 = test: Growth inhibition of human SF295 cells after 48 hrs by SRB assay; type: functional; settings: SF-295, 48 h
M14 = test: Growth inhibition of human M14 cells after 48 hrs by SRB assay; type: functional; settings: M14, 48 h
[11] = biological target: T1, NAD-dependent protein deacetylase sirtuin-2 (Homo sapiens); test: Inhibition of SIRT2 in human Hs683 cells assessed as increase of alpha-tubulin acetylation at 5 uM after 8 hrs by Western blotting method relative to control; type: cell-based

CC(C)(C)OC(=O)Nc1ccc2c(c1)C(NC(=O)Nc1cccc(C#N)c1)CC(C)(C)O2 (centres undefined)
Activity (PBMC): Non-Toxic
GI50 (NCI-H23): 1.12 µM
GI50 (EKVX): 0.562 µM
Ratio IC50 [1]: 6
GI50 (UACC-257): 0.871 µM
GI50 (OVCAR-5): 33.9 µM
Activity (Hs 683 [2]): Active
GI50 (A549): 2.75 µM
fold change (FC) [3]: 1.6
GI50 (NCI-H460): 3.02 µM
GI50 (SNB-19): 3.72 µM
GI50 (NCI-H226): 2 µM
IC50 [4]: 6 to 7.5 µM
fold change (FC) [5]: 1.2
inhibition [6]: Dose-dependent effect
inhibition [7]: Dose-dependent effect
fold change (FC) [8]: 1.9
GI50 (MDA-MB-468): 0.269 µM
Activity (Hs 683 [9]): 0.5%
Activity (SW1573/2R120): Active
fold change (FC) [10]: 1.3
GI50 (SF-295): 2.29 µM
GI50 (M14): 4.17 µM
fold change (FC) [11]: 1.5
